Bioassay records from PubChem.
HTR1A agonist – human 5-HT1a receptor agonists, primary screen, cell-based, CHO, Ga15 NFAT-bla reporter; 5-hydroxytryptamine receptor 1A (Homo sapiens), P08908; CHO 5-HT1a Ga15 NFAT-bla reporter, FRET ratio; 0% basal, 100% maximal reference agonist; activation, % at 10 µM; 65,000 tested, 0.56% active;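 active means activation above the screen-wide mean activation plus 3 SD, cut at about 19% in these data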;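 further: 0% = DMSO wells and 100% = 5-CT at EC100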
Target sequence (P08908 whole entry, looked up): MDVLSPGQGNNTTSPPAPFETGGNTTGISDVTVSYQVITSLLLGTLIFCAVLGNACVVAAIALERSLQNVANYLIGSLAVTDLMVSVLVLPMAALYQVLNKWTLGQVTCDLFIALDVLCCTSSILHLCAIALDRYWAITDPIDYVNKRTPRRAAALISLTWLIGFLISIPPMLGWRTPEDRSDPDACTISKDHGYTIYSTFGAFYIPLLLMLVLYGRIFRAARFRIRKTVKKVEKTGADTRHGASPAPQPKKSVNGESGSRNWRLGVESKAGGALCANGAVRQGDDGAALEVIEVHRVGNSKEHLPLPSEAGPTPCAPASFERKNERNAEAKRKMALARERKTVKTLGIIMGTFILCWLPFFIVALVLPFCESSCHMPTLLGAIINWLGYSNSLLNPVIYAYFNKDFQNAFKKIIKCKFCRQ
HTR1E agonist – 5-HT1E receptor agonists, primary screen, cell-based, HTS. 5-hydroxytryptamine receptor 1E (Homo sapiens), P28566. CHO 5-HT1E Ga15 NFAT-bla reporter, FRET; 0% DMSO wells, 100% control agonist wells. activation, % at 6 µM. 65,000 tested, 0.69% active;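 active means activation above a set limit, the screen-wide mean activation plus 3 SD, cut at about 8.5% in these data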;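 further: 100% = positive control agonist at 1 µM giving full maximal response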
S1P1 ag pot – S1P1 agonists and agonism potentiators, primary screen, cell-based, primary and confirmation screens, CRE-bla reporter. AID 449, 2006. S1P1 CRE-bla cells, forskolin, beta-lactamase FRET, potentiator mode; S1P1 agonist co-added at EC20, 2 nM; 100% = saturating reference agonist, 0% = basal. 56,000 tested, 0.57% active. activation, % at 9.5 µM;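 active means activation above a cutoff set at the mean activation of all tested compounds plus 3 SD, cut at about 54% in these data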;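 further: forskolin at 4 µM as EC80 and the EC20 agonist is SEW2871; 100% = SEW2871 at its EC100 plus forskolin at EC80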
5HT1a antag – human 5-HT1a receptor antagonists, primary screen, cell-based, CHO, Ga15 NFAT-bla reporter; CHO 5-HT1a Ga15 NFAT-bla reporter, antagonist mode; inhibition, % at 10 µM; 62,000 tested, 0.68% active;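 active means inhibition above the mean of all tested compounds plus 3 SD, cut at about 43% in these data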;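 further: receptor stimulated by 5-CT agonist at 100 nM near EC80; beta-lactamase reporter measured by ratiometric fluorescence of a cleavable substrate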
S1P3 ag – human S1P3 receptor agonists, primary screen, cell-based, primary and confirmation, NFAT-BLA reporter; Sphingosine 1-phosphate receptor 3 (Homo sapiens), Q99500; S1P3 NFAT-BLA reporter cells, agonism, FRET ratio; relative to 1 µM S1P, basal subtracted; activation, % at 4.5 µM; 60,000 tested, 0.1% active; AID 373, 2006;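 active means activation above the screen-wide mean plus 3 SD, cut at about 4.5% in these data, passing the limit was not always enough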
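Material: Human S1P3 NFAT-BLA reporter CHO cells | Incubation: Overnight plating, 4 h compound 37 °C, 2 h substrate RT | Signal: FRET β-lactamase substrate fluorescence, excitation 405 nm, 460/535 nm emission ratio, background-subtracted | Compound: 4.5 µM final, single dose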
5HT1E antag – 5-HT1E receptor antagonists, primary screen, cell-based, HTS; 65,000 tested, 0.99% active; inhibition, % at 6 µM; AID 571, 2007; CHO 5-HT1E Ga15 NFAT-bla reporter, FRET, antagonist; 5-hydroxytryptamine receptor 1E (Homo sapiens), P28566;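 active means inhibition above a set limit, the mean inhibition across every tested compound plus 3 SD, cut at about 29% in these data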;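 further: signal is the 460 over 535 nm emission ratio of beta-lactamase substrate; 0% = agonist plus DMSO wells and 100% = wells without agonist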
* marks the source's active call; other numbers are inactive results; · = not tested or not shown. In the library only some 2.9% were active in any assay of this set; here they are far more common.

SMILES	HTR1A agonist	HTR1E agonist	S1P1 ag pot	5HT1a antag	S1P3 ag	5HT1E antag
CS(=O)(=O)N(CCc1ccccc1)CC(=O)N1CCc2ccccc2C1	-1	0	12	-9	0	-1
O=C(Nc1cccc(F)c1)c1c(F)c(F)c(F)c(F)c1F	-2	-1	25	11	0	-8
CC(C)CC(OC(=O)c1ccco1)C(=O)NC1CCCCC1 (configuration not stated)	-2	-2	-9	11	1	-7
CC1(c2ccc3c(c2)OCO3)NC(=O)N(CC(=O)Nc2ccc(N3CCOCC3)cc2)C1=O (configuration not stated)	2	0	-3	0	1	1
Cc1cc(C(=O)CSc2nnc(-c3cccnc3)n2-c2ccccc2F)c(C)n1C	-2	-1	101*	8	-1	17
COC(=O)c1ccc(NC(=O)CCN2CCN(c3ccccc3)CC2)cc1	2	0	16	44*	-2	4
CC(=O)C(Sc1nc(-c2ccc(F)cc2)nc2c1c(=O)n(C)c(=O)n2C)C(C)=O	2	-1	7	6	0	97*
COC(=O)c1ccc2c(=O)n(C3CCCCC3)c(SCC#N)nc2c1	1	0	87*	-16	3	-1
Cc1ccc(-n2c(SCC(N)=O)nnc2-c2cccnc2)c(C)c1	-3	-1	3	-8	-2	1
CCCN1CCC(N2CCN(c3ccccc3OC)CC2)CC1	0	0	16	63*	-1	1
CCOC(=O)CSc1nnc(Cn2nnc(-c3ccccc3)n2)n1C	1	-1	-10	-5	0	-3
Cc1ccc(CCNC(=O)c2coc3nc4ccccc4nc23)cc1	3	13*	-48	-17	1	-3
O=C(NCc1cn2ccccc2n1)c1ccccc1	-3	0	4	9	-1	-9
O=C(CSc1ncnc2c1oc1ccccc12)N1CCCc2ccccc21	4	0	65*	-15	0	4
O=C(NCC(c1cccs1)N1CCOCC1)c1ccc(Cl)s1 (configuration not stated)	-2	0	2	9	-1	12
O=C(Nc1ccc(S(=O)(=O)C(F)F)cc1)c1cccc(S(=O)(=O)N2CCOCC2)c1	20*	0	·	2	0	-2
O=C(c1ccc(Cl)cc1)c1ccc(OCC(O)CN2CCOCC2)cc1 (configuration not stated)	0	9.1*	-10	1	-1	6
Cc1cc(Nc2ccc(Br)cc2F)n2nc(C)nc2n1	0	1	-41	-6	0	-20
COC(=O)CSc1nnc(CNc2ccc(OC)cc2)n1C	-2	0	7	-1	0	11
CCOc1ccc(C2=Nn3c(nnc3-c3ccccc3OC)SC2)cc1	1	-1	-25	·	-6	75*
C[C@H](CS)C(=O)N1CCC[C@H]1C(=O)O	1	0	0	·	-3	-4
OCCN1CCN(CCCN2c3ccccc3Sc3ccc(C(F)(F)F)cc32)CC1	0	-1	9	·	-1	-18
C=CCNS(=O)(=O)c1ccc(OCC(=O)OC)cc1	4	-1	-6	13	-1	11
CSc1nc2ccc(NC(=O)C3CCCO3)cc2s1 (configuration not stated)	-2	52*	2	7	0	17
O=C(NCc1ccccc1)NC1(C(=O)N2CCN(c3ncccn3)CC2)CCCCC1	-1	0	-24	5	0	-1
SMILES	HTR1A agonist	HTR1E agonist	S1P1 ag pot	5HT1a antag	S1P3 ag	5HT1E antag
CCN(CC)c1ccc2cc(C(=O)Nc3ccccn3)c(=O)oc2c1	57*	6	-1	·	-1	-32
COCCOC(=O)C1=C(C)N=C2SCCC(=O)N2C1c1ccc(OC(=O)c2ccco2)cc1 (configuration not stated)	0	0	·	-8	·	-6
CCc1ccc(-c2nc(CN3CCCC(C(=O)NCCc4ccc(OC)c(OC)c4)C3)c(C)o2)cc1 (configuration not stated)	37*	2	-14	-1	0	-17
CCCCCCC(=O)N(O)C1CC(=O)N(Cc2ccccc2)C1=O (configuration not stated)	-7	-1	28	30	-2	30*
O=C1N(CN2CCN(c3cccc(Cl)c3)CC2)c2ccccc2C12OCCCO2	2	24*	19	10	2	7
Cc1ccc(-c2nn(C)c(=O)c3ccccc23)cc1S(=O)(=O)NCCO	-2	0	·	6	-1	29*
CC(C)CC(NS(=O)(=O)c1ccc2c(c1)oc(=O)n2C)C(=O)NCc1cccnc1 (configuration not stated)	-2	0	-8	-18	-2	-2
Cc1ccc(CCNC(=O)C2CCC(=O)N2C2CCCC2)cc1 (configuration not stated)	0	1	-4	-1	0	-2
Cc1ccc(C(C)C)c(OCc2nc(-c3nonc3N)no2)c1	1	0	92*	-22	17*	22
CCC(c1nnnn1C(C)(C)C)N1CCN(c2cc(Cl)ccc2C)CC1 (configuration not stated)	-2	-1	-4	44*	-2	-2
CC(C)(C)n1nnnc1C(c1ccccc1F)N(Cc1ccco1)CC1CCCO1 (configuration not stated)	-1	0	-4	40	0	11
COc1cc(OC)cc(C(=O)NCC2CCCO2)c1 (configuration not stated)	-2	-1	-18	-5	2	-5
COc1c2c(nc3occc13)C(CCC(C)(C)O)(OC)C(O)CC2 (configuration not stated)	-2	26*	-6	-11	2	-13
CCOC(=O)N1CCN(C(=O)C2COc3ccccc3O2)CC1 (configuration not stated)	-1	3	·	-2	·	-2
CCOC(=O)c1cccc(NC(=O)Cn2cnc3c2c(=O)n(C)c(=O)n3C)c1	-2	8	-11	5	0	0
O=C(CCN1CCc2ccccc2C1)Nc1ccccc1	-3	-1	-4	10	-1	-2
Cc1noc(C)c1COc1ccc(C(=O)OC(C)C(=O)Nc2ccc(N3CCOCC3)cc2)cc1 (configuration not stated)	-2	120*	2	1	1	-6
